Data reported in ChEMBL document CHEMBL1139534, “Inhibition of herpes simplex virus thymidine kinases by 2-phenylamino-6-oxopurines and related compounds: structure-activity relationships and antiherpetic activity in vivo” (J Med Chem, 2005).
pIC50, pKi: −log10 of the molar value.

Experiments:
Thymidine kinase [1] = molecular target: T1, Thymidine kinase (Human herpesvirus 1 (strain SC16) (HHV-1) (Human herpes simplex virus1), UniProt P06479); assay: Inhibitory concentration against herpes simplex virus type 1 thymidine kinase
T1 sequence (P06479 whole entry): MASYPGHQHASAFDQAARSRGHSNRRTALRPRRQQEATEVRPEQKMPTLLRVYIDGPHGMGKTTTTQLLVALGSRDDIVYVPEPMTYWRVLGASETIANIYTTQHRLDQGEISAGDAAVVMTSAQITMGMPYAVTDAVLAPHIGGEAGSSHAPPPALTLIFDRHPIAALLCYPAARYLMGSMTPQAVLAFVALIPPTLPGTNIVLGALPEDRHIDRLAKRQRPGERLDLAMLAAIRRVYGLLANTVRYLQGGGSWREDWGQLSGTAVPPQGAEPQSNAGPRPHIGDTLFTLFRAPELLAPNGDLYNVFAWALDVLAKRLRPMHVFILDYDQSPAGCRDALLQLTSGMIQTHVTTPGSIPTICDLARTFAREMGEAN

Thymidine kinase [2] = molecular target: T2, Thymidine kinase (Human herpesvirus 2, UniProt Q6L709); assay: Inhibitory concentration against herpes simplex virus type 2 thymidine kinase; parameters: species or system Human alphaherpesvirus 2
T2 sequence (Q6L709 whole entry): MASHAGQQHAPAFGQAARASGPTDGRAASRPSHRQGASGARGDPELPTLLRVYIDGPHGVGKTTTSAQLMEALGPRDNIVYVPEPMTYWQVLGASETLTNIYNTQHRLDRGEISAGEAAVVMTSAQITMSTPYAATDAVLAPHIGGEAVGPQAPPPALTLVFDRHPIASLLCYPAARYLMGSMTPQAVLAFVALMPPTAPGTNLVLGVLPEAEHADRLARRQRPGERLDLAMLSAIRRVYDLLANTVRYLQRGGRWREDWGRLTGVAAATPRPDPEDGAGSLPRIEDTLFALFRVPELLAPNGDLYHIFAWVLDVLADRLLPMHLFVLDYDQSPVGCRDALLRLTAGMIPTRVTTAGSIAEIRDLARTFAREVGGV
In short: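 Recombinant His-tagged HSV-2 TK expressed in E. coli, Ni-NTA purified. Products captured on DEAE paper and counted by scintillation. Inhibitor diluted from DMSO stocks, at least five concentrations in duplicate; IC50 is the concentration halving activity.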

Mus musculus [3] = assay: Effect on HSV-1 encephalitis in mice following intraperitoneal dosage at 100 mg/kg; expressed as number of survivors/10; type: functional
In short: (§1)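 Female BALB/c mice, 6 weeks old, groups of 10, anesthetized with ketamine/xylazine. Corneas lightly scratched, then 10⁶ PFU per eye applied in culture medium (HSV-1 McKrae or HSV-2 G, Vero-grown). Compound given ip as corn-oil suspension, 0.1 mL, twice daily for 5 days; vehicle controls. Mice alive at 30 days counted survivors; day of death recorded for the rest.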

Mus musculus [4] = assay: Effect on HSV-2 encephalitis in mice following intraperitoneal dosage at 100 mg/kg; expressed as number of survivors/10; type: functional; in short: as §1
Mus musculus [5] = assay: Effect on ocular HSV-2 reactivation in mice following intraperitoneal dosage at 200 mg/kg; expressed as HSV-2 positive cultures/15 mice; type: functional, Eye
In short: (§2)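 Female BALB/c mice, 6 weeks old, ocularly infected with HSV-2 strain G (Vero-grown) to establish trigeminal latency. Groups of 15 received a single ip dose as a corn oil suspension, with a corn oil-only group. Thirty minutes later they were immersed in 43 °C water for 10 min as hyperthermic stress. Eyes were swabbed after 24 h for infectious virus, and virus-positive cultures were counted per group.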

Mus musculus [6] = assay: Effect on HSV-1 encephalitis in mice following intraperitoneal dosage at 100 mg/kg; expressed as mean day of death; type: functional; in short: as §1
Mus musculus [7] = assay: Effect on HSV-2 encephalitis in mice following intraperitoneal dosage at 100 mg/kg; expressed as mean day of death; type: functional; in short: as §1
Mus musculus [8] = assay: Effect on HSV-1 encephalitis in mice following intraperitoneal dosage at 200 mg/kg; expressed as number of survivors/10; type: functional; in short: as §1
Mus musculus [9] = assay: Effect on HSV-1 encephalitis in mice following intraperitoneal dosage at 400 mg/kg; expressed as number of survivors/10; type: functional; in short: as §1
Mus musculus [10] = assay: Effect on HSV-2 encephalitis in mice following intraperitoneal dosage at 200 mg/kg; expressed as number of survivors/10; type: functional; in short: as §1
Mus musculus [11] = assay: Effect on HSV-2 encephalitis in mice following intraperitoneal dosage at 400 mg/kg; expressed as number of survivors/10; type: functional; in short: as §1
Mus musculus [12] = assay: Effect on HSV-1 encephalitis in mice following intraperitoneal dosage at 200 mg/kg; expressed as mean day of death; type: functional; in short: as §1
Mus musculus [13] = assay: Effect on HSV-1 encephalitis in mice following intraperitoneal dosage at 400 mg/kg; expressed as mean day of death; type: functional; in short: as §1
Mus musculus [14] = assay: Effect on HSV-2 encephalitis in mice following intraperitoneal dosage at 200 mg/kg; expressed as mean day of death; type: functional; in short: as §1
Mus musculus [15] = assay: Effect ocular HSV-2 reactivation in mice following intraperitoneal dosage at 200 mg/kg; expressed as HSV-2 positive cultures/15 mice; type: functional, Eye; in short: as §2
Thymidine kinase [16] = molecular target: T1, Thymidine kinase; assay: Binding affinity for herpes simplex virus type 1 thymidine kinase
Thymidine kinase [17] = molecular target: T2, Thymidine kinase; assay: Binding affinity for herpes simplex virus type 2 thymidine kinase; parameters: species or system Human alphaherpesvirus 2
In short: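 His-tagged recombinant HSV-2 TK, expressed in E. coli DH5α and purified on Ni-NTA. Incubated 15 min at 37 °C in 30 mM HEPES-K+ pH 7.5, 6 mM MgCl2, 6 mM ATP, 0.5 mM DTT, with several [3H-methyl]TdR concentrations and inhibitor diluted from DMSO stocks. Phosphorylated product retained on DEAE paper disks and counted by scintillation. Ki taken from double-reciprocal (Lineweaver-Burk) plots.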

Mus musculus [18] = assay: Effect on HSV-2 encephalitis in mice following intraperitoneal dosage at 400 mg/kg; expressed as mean day of death; type: functional; in short: as §1

Structure (SMILES)	pIC50 (Thymidine kinase [1])	pIC50 (Thymidine kinase [2])	other results
COCCCCn1cnc2c(=O)[nH]c(Nc3ccccc3)nc21	4.92	4.85	–
OCCCn1cnc2c(O)nc(Nc3ccccc3)nc21	5.70	5.82	Activity (Mus musculus [3]): 1; Activity (Mus musculus [4]): 0; Activity (Mus musculus [5]): 9; Activity (Mus musculus [6]): 9.7; Activity (Mus musculus [7]): 10.7
CN(c1ccccc1)c1nc2c(ncn2CCCCO)c(=O)[nH]1	4.80	4.43	–
O=C(O)CCCn1cnc2c(O)nc(Nc3ccccc3)nc21	6.00	6.15	Activity (Mus musculus [5]): 11
Nc1nc2c(ncn2CCCCO)c(=O)[nH]1	4.22	3.80	–
O=c1[nH]c(Nc2ccccc2)nc2c1ncn2CCO	5.36	–	–
OCCCCCn1cnc2c(O)nc(Nc3ccccc3)nc21	4.82	4.27	Activity (Mus musculus [3]): 0; Activity (Mus musculus [4]): 1; Activity (Mus musculus [5]): 8; Activity (Mus musculus [6]): 10.7; Activity (Mus musculus [7]): 11.2
O=c1[nH]c(Oc2ccccc2)nc2c1ncn2CCCCO	6.12	5.05	–
O=c1[nH]c(Nc2ccccc2)nc2c1ncn2CCCCO	–	–	Activity (Mus musculus [3]): 3; Activity (Mus musculus [8]): 6; Activity (Mus musculus [9]): 9; Activity (Mus musculus [4]): 4; Activity (Mus musculus [10]): 9; Activity (Mus musculus [11]): 10; Activity (Mus musculus [5]): 4; Activity (Mus musculus [6]): 9.5; Activity (Mus musculus [12]): 11.8; Activity (Mus musculus [13]): 11; Activity (Mus musculus [7]): 15.7; Activity (Mus musculus [14]): 18
OCCCCn1cnc2c(O)nc(Sc3ccccc3)nc21	6.30	5.70	Activity (Mus musculus [15]): 10
CCN(C)CCCCn1cnc2c(O)nc(Nc3ccccc3)nc21	5.33	6.42	–
OCCC1CCCCN1CCCCn1cnc2c(O)nc(Nc3ccccc3)nc21 (stereo not given)	6.11	7.19	–
CN(C)CCCCn1cnc2c(O)nc(Nc3ccccc3)nc21	5.44	6.21	–
OCCN(CCO)CCCCn1cnc2c(O)nc(Nc3ccccc3)nc21	5.28	6.47	–
Oc1nc(Nc2ccccc2)nc2c1ncn2CCCCN1CCC(O)CC1	5.09	6.15	–
Oc1nc(Nc2ccccc2)nc2c1ncn2CCCCN1CCCC(O)C1 (stereo not given)	5.24	6.51	–

Structure (SMILES)	pIC50 (Thymidine kinase [1])	pIC50 (Thymidine kinase [2])	other results
Oc1nc(Nc2ccccc2)nc2c1ncn2CCCCN1CCC(O)(c2ccc(Cl)c(C(F)(F)F)c2)CC1	5.70	6.70	–
Cl.Cl.Oc1nc(Nc2ccccc2)nc2c1ncn2CCCCN1CCCCC1	5.80	6.66	Activity (Mus musculus [4]): 0; Activity (Mus musculus [5]): 11; Activity (Mus musculus [7]): 15.2
Oc1nc(Nc2ccccc2)nc2c1ncn2CCCCN1CCCCC1c1ccccc1 (stereo not given)	6.26	7.05	–
COC1CCCN(CCCCn2cnc3c(O)nc(Nc4ccccc4)nc32)C1 (stereo not given)	5.60	6.82	–
CCN(CC)CCCCn1cnc2c(O)nc(Nc3ccccc3)nc21	5.35	6.64	–
Oc1nc(Nc2ccccc2)nc2c1ncn2CCCCN1CCC(N2CCCCC2)CC1	4.78	6.00	–
C=CCN(CC=C)CCCCn1cnc2c(O)nc(Nc3ccccc3)nc21	5.68	6.38	–
Oc1nc(Nc2ccccc2)nc2c1ncn2CCCCN1CCCC1CN1CCCCC1 (stereo not given)	6.00	6.89	–
Cl.Cl.Oc1nc(Nc2ccccc2)nc2c1ncn2CCCCN1CCCC2CCCCC21 (stereo not given)	6.82	7.89	pKi (Thymidine kinase [16]): 7.52; pKi (Thymidine kinase [17]): 8.30; Activity (Mus musculus [10]): 0; Activity (Mus musculus [5]): 10; Activity (Mus musculus [14]): 15.4
Oc1nc(Nc2ccccc2)nc2c1ncn2CCCCN1CCCc2ccccc21	6.46	7.33	–
CC1CN(CCCCn2cnc3c(O)nc(Nc4ccccc4)nc32)CC(C)N1 (stereo not given)	5.15	6.10	–
N#CC1(c2ccccc2)CCN(CCCCn2cnc3c(O)nc(Nc4ccccc4)nc32)CC1	6.39	6.66	–
COC1CCN(CCCCn2cnc3c(O)nc(Nc4ccccc4)nc32)CC1	5.64	6.85	–
Nc1nc2c(ncn2COCCO)c(=O)[nH]1 [ACYCLOVIR]	–	–	Activity (Mus musculus [3]): 7; Activity (Mus musculus [4]): 6; Activity (Mus musculus [5]): 10; Activity (Mus musculus [6]): 13; Activity (Mus musculus [7]): 17.2
O=C(O)P(=O)(O)O [FOSCARNET]	–	–	Activity (Mus musculus [3]): 1; Activity (Mus musculus [8]): 5; Activity (Mus musculus [9]): 7; Activity (Mus musculus [4]): 0; Activity (Mus musculus [10]): 4; Activity (Mus musculus [11]): 6; Activity (Mus musculus [5]): 7; Activity (Mus musculus [6]): 9.2; Activity (Mus musculus [12]): 10.4; Activity (Mus musculus [13]): 12.3; Activity (Mus musculus [7]): 15.2; Activity (Mus musculus [14]): 17.8; Activity (Mus musculus [18]): 18.5
